Results on 16 molecules are retold here after ChEMBL document CHEMBL1141787, “Antifungal activity of artemisinin derivatives” (J Nat Prod, 2005).

The structures appear in SMILES notation. Converted amounts (≈) assume the structure as drawn. The source made the active and inactive calls. The rule behind the calls is not given here.

Common to all, as to type: functional, organism-based
The subject of experiment [1] is Cryptococcus neoformans. The experiment is described as follows: Antifungal activity against Cryptococcus neoformans ATCC 90113 by modified NCCLS method. A digest of the protocol:
(§1)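 Broth microdilution following a modified NCCLS method. The inoculum was a subculture diluted in its incubation broth. Compounds were dissolved in DMSO, serially diluted in normal saline and tested in duplicate, at final concentrations starting at 50 µg/mL. Amphotericin B served as positive control, with media-only blanks. Turbidity was read at 630 nm before and after incubation. Percent growth was plotted against concentration to give IC50/MIC.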

Experiment [2] relates to Candida albicans. Put plainly: Antifungal activity against Candida albicans ATCC 90028 at 50 ug/mL by modified NCCLS method. A digest of the protocol:
as §1

Experiment [3] deals with Cryptococcus neoformans. The experiment is described as follows: Antifungal activity against Cryptococcus neoformans ATCC 90113 at 50 ug/mL by modified NCCLS method. The gist of the method:
as §1

Experiment [4] relates to Candida albicans. Put plainly: Antifungal activity against Candida albicans ATCC 90028 by modified NCCLS method. The gist of the method: as §1

In turn, `CO[C@@H]1O[C@@H]2O[C@]3(C)CC[C@H]4[C@H](C)CC[C@@H]([C@H]1C)[C@@]24OO3` yielded an IC50 in experiment [1] of 1.5 µg/mL (≈ 5.03 µM). The result in experiment [2] and in experiment [3] was inactive.

For `C[C@@H]1[C@H](O)[C@@H](C)/C=C/C=C/C=C/C=C/C=C/C=C/C=C/[C@H](O[C@@H]2O[C@H](C)[C@@H](O)[C@H](N)[C@@H]2O)C[C@@H]2O[C@](O)(C[C@@H](O)C[C@@H](O)[C@H](O)CC[C@@H](O)C[C@@H](O)CC(=O)O[C@H]1C)C[C@H](O)[C@H]2C(=O)O` [AMPHOTERICIN B], in experiment [1], the 50% inhibitory concentration (IC50) was determined as 0.35 µg/mL (≈ 0.379 µM) and the MIC stood at 0.625 µg/mL (≈ 0.676 µM). Also, in experiment [4], half-maximal inhibition (IC50) was put at 0.1 µg/mL (≈ 0.108 µM) and the lowest concentration to inhibit growth (MIC) was 0.15 µg/mL (≈ 0.162 µM).

As to `C[C@H]1[C@@H](O[C@H]2CC[C@@H](O)CC2)O[C@@H]2O[C@]3(C)CC[C@H]4[C@H](C)CC[C@@H]1[C@@]24OO3`, the IC50 in experiment [1] stood at 0.9 µg/mL (≈ 2.35 µM). Besides, the result in experiment [2] and in experiment [3] was inactive.

Regarding `CCO[C@H]1O[C@@H]2O[C@@]3(C)CC[C@H]4[C@H](C)CC[C@@H]([C@H]1C)[C@@]24OO3` [ARTEMOTIL], in experiment [1], the IC50 amounted to 0.085 µg/mL (≈ 0.272 µM) and the MIC is 3.13 µg/mL (≈ 10 µM). In experiment [4], this molecule came in with an IC50 of 15 µg/mL (≈ 48 µM) and an MIC of 50 µg/mL (≈ 160 µM).

As for `C[C@H]1[C@@H](O[C@H]2CC[C@H](O)CC2)O[C@@H]2O[C@]3(C)CC[C@H]4[C@H](C)CC[C@@H]1[C@@]24OO3`, in experiment [1], the IC50 is 1 µg/mL (≈ 2.61 µM). Further, the result in experiment [2] and in experiment [3] was inactive.

In experiment [1], `C[C@H]1[C@@H](OCCCCO)O[C@@H]2O[C@]3(C)CC[C@H]4[C@H](C)CC[C@@H]1[C@@]24OO3` displayed an IC50 of 0.6 µg/mL (≈ 1.68 µM). Besides, the outcome in experiment [2] and in experiment [3] was inactive.

As for `C[C@@H]1CC[C@H]2[C@@H](C)C(=O)O[C@@H]3O[C@@]4(C)CC[C@@H]1[C@]32OO4` [ARTEMISININ], in experiment [1], the IC50 came to 2 µg/mL (≈ 7.08 µM) and the MIC is 50 µg/mL (≈ 177 µM). In experiment [4], this molecule registered an IC50 of 8 µg/mL (≈ 28.3 µM) and an MIC of 50 µg/mL (≈ 177 µM).

Take `C[C@H]1[C@@H](O)O[C@@H]2OC3(C)CC[C@H]4[C@H](C)CC[C@@H]1[C@@]24OO3` (single isomer, unassigned) [ARTENIMOL]: in experiment [1], the IC50 turned out to be 0.09 µg/mL (≈ 0.317 µM) and the MIC amounted to 12.5 µg/mL (≈ 44 µM). Besides, the outcome in experiment [2] was inactive. Moreover, in experiment [4], the IC50 is 9 µg/mL (≈ 31.7 µM).

In experiment [1], `CO[C@H]1O[C@@H]2OC3(C)CC[C@H]4[C@H](C)CC[C@@H]([C@H]1C)[C@@]24OO3` (single isomer, unassigned) [ARTEMETHER] registered an IC50 of 0.6 µg/mL (≈ 2.01 µM) and an MIC of 25 µg/mL (≈ 83.8 µM). Also, the result in experiment [2] was inactive.

In experiment [1], `CCO[C@@H]1O[C@@H]2O[C@]3(C)CC[C@H]4[C@H](C)CC[C@@H]([C@H]1C)[C@@]24OO3` [ALPHA-ARTEETHER] came in with an IC50 of 0.045 µg/mL (≈ 0.144 µM) and an MIC of 1.56 µg/mL (≈ 4.99 µM). Besides, in experiment [2], the outcome was inactive. The same molecule displayed an IC50 in experiment [4] of 3 µg/mL (≈ 9.6 µM).

In experiment [1], `C=C1C(=O)O[C@@H]2OC3(C)CC[C@H]4[C@H](C)CC[C@@H]1[C@@]24OO3` (single isomer, unassigned) [ARTEMISITENE] showed an IC50 of 0.045 µg/mL (≈ 0.161 µM). Further, the result in experiment [2] and in experiment [3] was inactive.

Regarding `CC1=CO[C@@H]2O[C@]3(C)CC[C@H]4[C@H](C)CC[C@@H]1[C@@]24O3`, the concentration for half-maximal inhibition (IC50) was determined as 6 µg/mL (≈ 24 µM) in experiment [1] and 30 µg/mL (≈ 120 µM) in experiment [4]. The result in experiment [2] and in experiment [3] was inactive.

In turn, `C=C1[C@@H](OCCO)O[C@@H]2O[C@]3(C)CC[C@H]4[C@H](C)CC[C@@H]1[C@@]24OO3` came in with an IC50 in experiment [1] of 3 µg/mL (≈ 9.19 µM). The result in experiment [2] and in experiment [3] was inactive.

Regarding `C[C@H]1[C@@H](Oc2ccc(O)cc2)O[C@@H]2O[C@]3(C)CC[C@H]4[C@H](C)CC[C@@H]1[C@@]24OO3`, 0.087 µg/mL (≈ 0.231 µM) corresponded to half-maximal inhibition in experiment [1] (IC50). In addition, the result in experiment [2] and in experiment [3] was inactive.

Take `CC1=CO[C@@H]2O[C@]3(C)CC[C@H]4[C@H](C)CC[C@@H]1[C@@]24OO3` [ANHYDRODIHYDROARTEMISININ]: the IC50 in experiment [1] was 0.045 µg/mL (≈ 0.169 µM); in experiment [4], 7 µg/mL (≈ 26.3 µM). In addition, the MIC in experiment [1] was determined as 0.195 µg/mL (≈ 0.732 µM); in experiment [4], 50 µg/mL (≈ 188 µM).

With `C[C@H]1[C@@H](Oc2ccc(S)cc2)O[C@@H]2O[C@]3(C)CC[C@H]4[C@H](C)CC[C@@H]1[C@@]24OO3`, the IC50 in experiment [1] came out at 0.31 µg/mL (≈ 0.79 µM). Besides, the result in experiment [2] and in experiment [3] was inactive.
